From ChEMBL document CHEMBL4152271, “Polypharmacological profile of 1,2-dihydro-2-oxo-pyridine-3-carboxamides in the endocannabinoid system” (Eur J Med Chem, 2018) come the findings set out here.

One assay concerns the target Cannabinoid receptor 2 (Homo sapiens, UniProt P34972). Kind of assay: Agonist activity at human CB2 receptor expressed in CHO cell membranes after 90 mins by [35S]GTPgammaS binding assay. Type of assay: functional. Put shortly:
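Membranes (5 µg) of hCB2-expressing cells in 50 mM Tris-HCl, 3 mM MgCl₂, 0.2 mM EDTA, 100 mM NaCl, 0.5% fatty acid-free BSA, pH 7.4, with 10 µM GDP and 0.1 nM [³⁵S]GTPγS. Kept on ice, started by vehicle or compound, 90 min at 30 °C. Nonspecific binding with 10 µM GTPγS. Filtered on GF/B, radioactivity counted. At least three experiments in triplicate, mean ± SD.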

The target in assay [1] is T1, Fatty-acid amide hydrolase 1 (Homo sapiens, UniProt O00519).
T1 sequence (O00519 whole entry): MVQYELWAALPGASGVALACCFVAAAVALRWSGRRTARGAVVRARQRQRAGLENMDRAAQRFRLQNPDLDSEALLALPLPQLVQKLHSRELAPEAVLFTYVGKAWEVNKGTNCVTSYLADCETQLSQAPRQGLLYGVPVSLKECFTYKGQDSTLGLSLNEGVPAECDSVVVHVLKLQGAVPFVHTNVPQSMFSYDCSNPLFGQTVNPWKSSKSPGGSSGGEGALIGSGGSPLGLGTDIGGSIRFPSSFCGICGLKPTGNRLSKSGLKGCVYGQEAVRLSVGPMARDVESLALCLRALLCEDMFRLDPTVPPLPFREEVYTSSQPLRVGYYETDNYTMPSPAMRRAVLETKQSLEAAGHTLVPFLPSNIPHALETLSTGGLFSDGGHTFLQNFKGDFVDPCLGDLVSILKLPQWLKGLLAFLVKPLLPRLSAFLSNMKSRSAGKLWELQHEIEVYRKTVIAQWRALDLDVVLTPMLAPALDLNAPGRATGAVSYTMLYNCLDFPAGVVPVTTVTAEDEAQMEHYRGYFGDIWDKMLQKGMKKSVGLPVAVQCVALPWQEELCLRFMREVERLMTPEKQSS
Briefly: Inhibition of FAAH in human U937 cells using AEA containing [ethanolamine-1-3H]AEA as substrate preincubated for 30 mins followed by substrate addition and measured after 15 mins by liquid scintillation spectroscopic method. Type of assay: cell-based. Put shortly:
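U937 cell homogenate (100 µg) in 10 mM Tris-HCl, 1 mM EDTA, pH 8, 0.1% fatty acid-free BSA. Compound at 10 µM screening concentration, 30 min at 37 °C. FAAH: 100 nM AEA with 1 nM [³H]AEA tracer. MAGL: 1 µM 2-OG with 1 nM tritiated tracer. Both 15 min at 37 °C, stopped with CHCl₃:MeOH (1:1), aqueous phase counted.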

The target of assay [2] is T2, Cannabinoid receptor 1 (Homo sapiens, UniProt P21554). Briefly: Agonist activity at CB1 receptor in human U251MG cells assessed as upregulation of MICA/B expression at 10 uM after 24 hrs by cytofluorimetric method. Type of assay: functional, cell-based. In short, it runs like this:
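U251MG glioma cells seeded at 2x10⁴ cells/cm², grown 24h, washed, then exposed to vehicle or compound in complete medium for 24 h. 2x10⁵ cells stained with PE anti-MICA/B or isotype control, 20 min at 4°C, fixed in 1% formaldehyde. Flow cytometry read-out as MFI, 3 independent experiments, mean ± SD, ANOVA with Bonferroni.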

The target in assay [3] is T2, Cannabinoid receptor 1. Kind of assay: Agonist activity at human CB1 receptor expressed in CHO cell membranes after 90 mins by [35S]GTPgammaS binding assay. Format: functional, cell-based.

Structures are written as SMILES. Activity calls are given as the source filed them. No cut-off for these calls is given here. Where only a bound is given, the exact number is not on record here.

T2 sequence (P21554 whole entry): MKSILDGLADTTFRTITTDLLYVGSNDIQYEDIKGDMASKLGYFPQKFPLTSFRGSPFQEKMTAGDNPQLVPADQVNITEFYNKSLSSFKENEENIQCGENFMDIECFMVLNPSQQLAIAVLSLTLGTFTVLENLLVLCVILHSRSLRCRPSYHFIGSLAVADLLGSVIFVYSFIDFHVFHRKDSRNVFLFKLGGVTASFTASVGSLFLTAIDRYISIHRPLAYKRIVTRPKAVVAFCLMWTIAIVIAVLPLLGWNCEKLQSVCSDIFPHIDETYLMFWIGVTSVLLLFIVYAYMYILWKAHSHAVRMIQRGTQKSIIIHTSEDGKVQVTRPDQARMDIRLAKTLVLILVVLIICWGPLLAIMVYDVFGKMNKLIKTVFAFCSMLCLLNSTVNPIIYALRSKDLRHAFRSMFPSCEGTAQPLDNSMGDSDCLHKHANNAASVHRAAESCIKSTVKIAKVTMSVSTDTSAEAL
Chain of Cannabinoid receptor 2 (P34972 whole entry): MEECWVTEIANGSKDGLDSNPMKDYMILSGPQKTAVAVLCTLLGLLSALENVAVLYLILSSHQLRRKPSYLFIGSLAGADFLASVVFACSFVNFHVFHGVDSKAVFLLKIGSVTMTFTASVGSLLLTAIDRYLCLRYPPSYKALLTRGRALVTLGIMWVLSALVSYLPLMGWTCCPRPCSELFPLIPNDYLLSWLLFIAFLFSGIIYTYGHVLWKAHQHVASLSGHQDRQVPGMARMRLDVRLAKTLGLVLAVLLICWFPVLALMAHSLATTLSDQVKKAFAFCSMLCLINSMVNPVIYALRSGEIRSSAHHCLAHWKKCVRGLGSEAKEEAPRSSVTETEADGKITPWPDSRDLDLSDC

With `Cc1c(Br)cn(Cc2ccc(F)cc2)c(=O)c1C(=O)NC1CCCCCC1`, the concentration for a half-maximal effect (EC50) at Cannabinoid receptor 2 came out at 1.1 nM; on Cannabinoid receptor 1 [3] it was 1.4 nM. Moreover, the IC50 in assay [1] turned out to be 2300 nM. The result at Cannabinoid receptor 1 [2] was Active.

The compound `COc1ccc(-c2cn(Cc3ccc(F)cc3)c(=O)c(C(=O)NC3CCCCCC3)c2C)cc1` displayed an IC50 in assay [1] of 1300 nM. In addition, the result on Cannabinoid receptor 1 [2] was Active. The compound also registered a half-maximal effective concentration (EC50) on Cannabinoid receptor 1 [3] of 96 nM.

With `Cc1c(Br)cnc(OCc2ccc(F)cc2)c1C(=O)NC1CCCCCC1`, the EC50 was 687 nM on Cannabinoid receptor 2 and 182 nM on Cannabinoid receptor 1 [3]. In assay [1], the concentration for half-maximal inhibition (IC50) was more than 10000 nM. The result on Cannabinoid receptor 1 [2] was Active.

The EC50 is the concentration giving half of the maximal effect. High values mean a need for much substance, low ones an effect from little substance. Broadly, the IC50 is the midpoint of a concentration-inhibition curve. Read a high IC50 as a need for much substance.
